pEC50: −log10 of the molar value. The source made the active and inactive calls. The calls are words filed in the database; no cut-off is given here.
How the values were obtained:
[1] = Antiproliferative activity against human KB/HeLa cells after 48 hrs; format: functional, cell-based
In short: (§1)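 Cells seeded in supplier-recommended growth medium at line-adapted densities (linear signal range), grown 24 h at 37 °C/5% CO2, then exposed to compound; highest concentration 3.16 μM. After 45 h, resazurin (0.2 mg/mL in DPBS) added for 3 h; fluorescence at 590 nm read at 48 h. % efficacy vs untreated cells and cell-free blanks; EC50 by nonlinear regression from at least two independent assays.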

[2] = Antiproliferative activity against human RKOp27IND cells after 48 hrs; format: functional, cell-based; in short: as §1
[3] = Antiproliferative activity against human RKOp27 cells after 48 hrs; format: functional, cell-based; conditions: RKOp27, 48 h; in short: as §1
NCI-H460 [4] = experiment: Antiproliferative activity against human NCI-H460 cells after 48 hrs; format: functional, cell-based; conditions: NCI-H460, 48 h; in short: as §1
SF-268 [5] = experiment: Antiproliferative activity against human SF268 cells after 48 hrs; format: functional, cell-based; conditions: SF-268, 48 h; in short: as §1
SK-OV-3 [6] = experiment: Antiproliferative activity against human SKOV3 cells after 48 hrs; format: functional, cell-based; conditions: SK-OV-3, 48 h; in short: as §1
SK-OV-3 [7] = experiment: Antiproliferative activity against human SKOV3 cells at 3.16 uM after 48 hrs; format: functional; conditions: SK-OV-3, 48 h
In short: (§2)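 Cells were seeded in the supplier-recommended medium and grown 24 h at 37 °C/5% CO2 before compound addition. Resazurin (0.2 mg/mL in DPBS) was added after 45 h, and fluorescence at 590 nm was read at 48 h total. % inhibition at the highest concentration (3.16 μM) was scored against untreated cells and cell-free blanks on each plate. Data came from at least two independent assays.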

[8] = Antiproliferative activity against human RKOp27IND cells at 3.16 uM after 48 hrs; format: functional; in short: as §2
SF-268 [9] = experiment: Antiproliferative activity against human SF268 cells at 3.16 uM after 48 hrs; format: functional; conditions: SF-268, 48 h; in short: as §2
DNA = experiment: Binding affinity to calf thymus DNA up to 5 mM; format: nucleic-acid assay; conditions: Bos taurus
In short: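 UV-vis absorbance shift assay. Stocks of up to 5 mM were made in 5% DMSO or methanol. They were diluted in pH 7 phosphate buffer (5 mM NaH2PO4, 5 mM Na2HPO4, 70 mM NaCl) to give a maximum absorbance of about 1–2. Spectra were taken from 230–600 nm with and without 2 mg/ml calf thymus DNA, and peak shifts were compared.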

[10] = Cell cycle arrest in human KB/HeLa cells assessed as accumulation at S phase at < 4 uM after 24 hrs by flow cytometry analysis; format: functional, cell-based
In short: (§3)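 Exponentially dividing KB/HeLa cells (ATCC CCL17) were exposed at 37 °C to a range of compound concentrations and compared with untreated controls. Cells were prepared with the CycleTEST PLUS kit. DNA content was measured by flow cytometry (FACSCalibur), and phase distribution was derived with cell cycle analysis software.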

[11] = Cell cycle arrest in human KB/HeLa cells assessed as accumulation at S phase at < 6 uM after 24 hrs by flow cytometry analysis; format: functional, cell-based; in short: as §3
[12] = Antiproliferative activity against human KB/HeLa cells at 3.16 uM after 48 hrs; format: functional; in short: as §2
[13] = Antiproliferative activity against human RKOp27 cells at 3.16 uM after 48 hrs; format: functional; conditions: RKOp27, 48 h; in short: as §2
NCI-H460 [14] = experiment: Antiproliferative activity against human NCI-H460 cells at 3.16 uM after 48 hrs; format: functional; conditions: NCI-H460, 48 h; in short: as §2
[15] = Cell cycle arrest in human KB/HeLa cells assessed as accumulation at S phase up to 11 uM after 24 hrs by flow cytometry analysis; format: functional, cell-based; in short: as §3
[16] = Cell cycle arrest in human KB/HeLa cells assessed as accumulation at S phase at < 7 uM after 24 hrs by flow cytometry analysis; format: functional, cell-based; in short: as §3

| SMILES | pEC50 [1] | pEC50 [2] | pEC50 [3] | pEC50 (NCI-H460 [4]) | pEC50 (SF-268 [5]) | pEC50 (SK-OV-3 [6]) | Activity (DNA) | further results |
| --- | --- | --- | --- | --- | --- | --- | --- | --- |
| CN(C)CCn1nc2c3c(c(NCCOS(C)(=O)=O)ccc31)C(=O)c1ccncc1-2 | 6.82 | 5.74 | 6.77 | 6.60 | 6.41 | 6.26 | – | – |
| CN(C)CCn1nc2c3c(c(NCCc4c[nH]cn4)ccc31)C(=O)c1ccncc1-2 | – | 5.32 | 5.88 | 5.52 | – | 5.78 | – | – |
| CN(C)CCn1nc2c3c(c(NCCCCOS(C)(=O)=O)ccc31)C(=O)c1ccncc1-2 | 5.50 | – | 5.93 | 5.97 | – | – | – | inhibition at 3.16 µM (SK-OV-3 [7]): < 30%; inhibition at 3.16 µM [8]: < 30%; inhibition at 3.16 µM (SF-268 [9]): < 30% |
| CN(C)CCn1nc2c3c(c(NCC/C=C\CCOS(C)(=O)=O)ccc31)C(=O)c1ccncc1-2 | 6.12 | 5.58 | 6.20 | 5.66 | 5.51 | 5.27 | – | – |
| CN(C)CCn1nc2c3c(c(NCCC4CCCN4C)ccc31)C(=O)c1ccncc1-2 (stereo unspecified) | – | 6.34 | 6.43 | 6.80 | – | 6.44 | Active | – |
| CN(C)CCn1nc2c3c(c(NCCc4c[nH]c5ccccc45)ccc31)C(=O)c1ccncc1-2 | – | 5.82 | 5.88 | 5.88 | – | 5.82 | inactive | – |
| CN(C)CCSCCNc1ccc2c3c(nn2CCN(C)C)-c2cnccc2C(=O)c13 | 6.12 | 5.75 | 6.04 | 6.51 | 5.63 | 6.15 | – | – |
| CN(C)CCn1nc2c3c(c(NCCC#CCCO)ccc31)C(=O)c1ccncc1-2 | 5.86 | 5.49 | 5.79 | 6.17 | 5.46 | 5.92 | Active | – |
| CN(C)CCn1nc2c3c(c(NCCCCCCN4CC4)ccc31)C(=O)c1ccncc1-2 | 6.47 | 5.89 | 6.89 | 6.70 | 6.12 | 6.11 | Active | Activity [10]: Active |
| CN(C)CCn1nc2c3c(c(NCCN4CC4)ccc31)C(=O)c1ccncc1-2 | 7.15 | 5.98 | 7.10 | 7.10 | 6.16 | 6.41 | – | – |
| CN(C)CCn1nc2c3c(c(NCCSCCO)ccc31)C(=O)c1ccncc1-2 | 6.02 | 5.97 | 6.26 | 6.82 | 6.18 | 6.40 | Active | – |
| CN(C)CCn1nc2c3c(c(NCC/C=C\CCN4CC4)ccc31)C(=O)c1ccncc1-2 | 6.37 | 5.92 | 6.54 | 6.23 | 5.77 | 5.75 | – | Activity [11]: Active |
| CN(C)CCn1nc2c3c(c(NCCc4ccccn4)ccc31)C(=O)c1ccncc1-2 | – | 5.42 | 5.57 | 6.00 | – | 5.85 | – | – |
| CN(C)CCn1nc2c3c(c(NCCCCCCc4ccc(N(CCCl)CCCl)cc4)ccc31)C(=O)c1ccncc1-2 | – | – | – | – | – | – | – | inhibition at 3.16 µM (SK-OV-3 [7]): < 30%; inhibition at 3.16 µM [12]: < 30%; inhibition at 3.16 µM [8]: < 30%; inhibition at 3.16 µM [13]: < 30%; inhibition at 3.16 µM (NCI-H460 [14]): < 30%; inhibition at 3.16 µM (SF-268 [9]): < 30% |
| CN(C)CCn1nc2c3c(c(NCCC#CCCN4CC4)ccc31)C(=O)c1ccncc1-2 | 6.85 | 6.46 | 7.15 | 7.22 | 6.62 | 6.51 | Active | Activity [15]: inactive |
| CSCCCNc1ccc2c3c(nn2CCN(C)C)-c2cnccc2C(=O)c13 | – | 5.32 | 5.53 | 6.17 | – | 5.87 | – | – |
| c1ccc2nc3ccccc3cc2c1 | – | – | – | – | – | – | Active | – |
| CN(C)CCn1nc2c3c(c(NCCC#CCCOS(C)(=O)=O)ccc31)C(=O)c1ccncc1-2 | 6.41 | 6.01 | 6.33 | 6.39 | 6.12 | 6.14 | – | – |
| CN(C)CCn1nc2c3c(c(NCCc4cccs4)ccc31)C(=O)c1ccncc1-2 | – | 5.32 | 5.51 | 5.83 | – | 5.49 | – | – |
| CN(C)CCn1nc2c3c(c(N(C)C)ccc31)C(=O)c1ccncc1-2 | 5.66 | 5.51 | 5.58 | 6.11 | 5.87 | 5.68 | Active | – |
| O=C1c2c(O)ccc(O)c2C(=O)c2c(NCCNCCO)ccc(NCCNCCO)c21 [MITOXANTRONE] | 6.44 | 6.12 | 7.05 | 6.92 | 6.49 | 6.92 | Active | – |
| CN(C)CCn1nc2c3c(c(NCCCCCCOS(C)(=O)=O)ccc31)C(=O)c1ccncc1-2 | 5.78 | 5.71 | 6.29 | 6.09 | 5.86 | 5.44 | – | – |
| CN(C)CCn1nc2c3c(c(NCCCCN4CC4)ccc31)C(=O)c1ccncc1-2 | 7.10 | 5.99 | 6.00 | 7.15 | 6.38 | 6.28 | Active | – |
| CN(C)CCn1nc2c3c(c(NCCCCc4ccc(N(CCCl)CCCl)cc4)ccc31)C(=O)c1ccncc1-2 | 5.61 | 5.79 | 5.92 | 5.42 | 5.38 | – | – | inhibition at 3.16 µM (SK-OV-3 [7]): < 30% |
| CN(C)CCn1nc2c3c(c(NCC/C=C/CCN4CC4)ccc31)C(=O)c1ccncc1-2 | 5.91 | 5.56 | 6.14 | 6.16 | 5.52 | 5.49 | – | Activity [16]: Active |

Reference: ChEMBL document CHEMBL2331492, “Synthesis and biological evaluation of new cytotoxic indazolo[4,3-gh]isoquinolinone derivatives” (Bioorg Med Chem Lett, 2013)
